# Results taken from ChEMBL document CHEMBL1125426, “Muscarinic receptor subtype specificity of (N,N-dialkylamino)alkyl 2-cyclohexyl-2-phenylpropionates: cylexphenes (cyclohexyl-substituted aprophen analogues)” (J Med Chem, 1992).
# How the values were obtained:
# [1] = molecular target: T1, Muscarinic acetylcholine receptor M3 (Homo sapiens, UniProt P20309); assay: Antimuscarinic potency and subset specificity was characterised by its inhibition of the [3H]NMS Binding to Muscarinic acetylcholine receptor M3 subtype
# How it was run: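 Membranes from A9 L cells stably transfected with cloned m3 receptor (brain library), lysed in 2 mM Tris-HCl pH 7.2/1 mM EDTA, centrifuged 50000g. 150-300 µg protein incubated 60 min, 37 °C with 0.5 nM [3H]NMS plus varied compound concentrations in PBS pH 7.2; filtration, scintillation counting. Nonspecific binding: 1 µM atropine. Ki via LIGAND using KD 164 pM; mean of 3-6 experiments ± SD.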
# [2] = molecular target: T2, Muscarinic acetylcholine receptor M1 (Homo sapiens, UniProt P11229); assay: Antimuscarinic potency and subset specificity was characterised by its inhibition of the [3H]NMS Binding to Muscarinic acetylcholine receptor M1 subtype
# T2 sequence (P11229 whole entry): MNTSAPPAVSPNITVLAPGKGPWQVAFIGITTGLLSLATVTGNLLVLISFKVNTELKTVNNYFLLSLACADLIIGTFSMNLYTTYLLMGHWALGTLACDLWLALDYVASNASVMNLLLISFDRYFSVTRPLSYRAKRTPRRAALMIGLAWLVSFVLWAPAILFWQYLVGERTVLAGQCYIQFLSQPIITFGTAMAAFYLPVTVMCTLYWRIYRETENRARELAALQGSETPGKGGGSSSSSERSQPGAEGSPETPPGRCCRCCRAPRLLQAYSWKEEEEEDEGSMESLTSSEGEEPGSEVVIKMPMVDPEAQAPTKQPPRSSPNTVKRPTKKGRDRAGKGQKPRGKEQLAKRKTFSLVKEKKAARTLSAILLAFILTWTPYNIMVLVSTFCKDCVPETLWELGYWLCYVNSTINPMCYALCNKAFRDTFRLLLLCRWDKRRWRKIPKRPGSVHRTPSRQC
# How it was run: (§1)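 Membranes, by hypotonic lysis (2 mM Tris-HCl pH 7.2, 1 mM EDTA) and 50000g spins, from A9 L cells stably carrying cloned brain m1 or m3, heart (M2) or NG108-15 cells (M4). 150-300 µg protein incubated 60 min at 37 °C in PBS pH 7.2 with 0.5 nM [3H]NMS and varied compound levels. Filtration and scintillation counting. Nonspecific binding taken with 1 µM atropine. Ki from LIGAND with KD 235 (m1), 426 (M2), 164 (m3), 144 (M4) pM. Three to six experiments.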
# [3] = molecular target: T3, Muscarinic acetylcholine receptor M2 (Homo sapiens, UniProt P08172); assay: Antimuscarinic potency and subset specificity was characterised by its inhibition of the [3H]NMS Binding to Muscarinic acetylcholine receptor M2 subtype; how it was run: as §1
# T3 sequence (P08172 whole entry): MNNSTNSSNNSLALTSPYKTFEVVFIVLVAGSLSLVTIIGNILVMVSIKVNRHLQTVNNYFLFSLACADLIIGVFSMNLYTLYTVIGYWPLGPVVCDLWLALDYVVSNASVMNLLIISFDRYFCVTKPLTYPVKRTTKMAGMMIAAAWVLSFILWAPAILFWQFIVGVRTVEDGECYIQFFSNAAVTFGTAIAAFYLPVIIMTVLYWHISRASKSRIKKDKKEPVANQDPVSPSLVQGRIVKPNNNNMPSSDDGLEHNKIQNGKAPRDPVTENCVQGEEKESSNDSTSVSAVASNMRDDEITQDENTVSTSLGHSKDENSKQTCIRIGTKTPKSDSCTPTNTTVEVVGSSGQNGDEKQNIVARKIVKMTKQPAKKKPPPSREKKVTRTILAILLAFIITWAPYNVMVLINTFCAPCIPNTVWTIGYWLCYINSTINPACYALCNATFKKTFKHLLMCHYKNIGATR
# [4] = Selectivity ratio relative to atropine is [(atropine IC50 value for pancreas)/(compound IC50 value for pancreas)] / [(atropine KB value for ileum) /(compound KB value for ileum)]; format: tissue-based
# How it was run: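 Rat pancreatic acini from male Sprague-Dawley rats, collagenase digested, exposed to 10^-5 M carbachol with varied compound levels. […] Ileum KB comes from Schild plots on male guinea pig distal ileum at 37 °C, ACh-induced isometric contraction, compound added 30 s before ACh. Ratio as printed, referenced to atropine.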
# [5] = molecular target: T4, Muscarinic acetylcholine receptor M4 (Homo sapiens, UniProt P08173); assay: Antimuscarinic potency and subset specificity was characterised by its inhibition of the [3H]NMS Binding to Muscarinic acetylcholine receptor M4 subtype; how it was run: as §1
# T4 sequence (P08173 whole entry): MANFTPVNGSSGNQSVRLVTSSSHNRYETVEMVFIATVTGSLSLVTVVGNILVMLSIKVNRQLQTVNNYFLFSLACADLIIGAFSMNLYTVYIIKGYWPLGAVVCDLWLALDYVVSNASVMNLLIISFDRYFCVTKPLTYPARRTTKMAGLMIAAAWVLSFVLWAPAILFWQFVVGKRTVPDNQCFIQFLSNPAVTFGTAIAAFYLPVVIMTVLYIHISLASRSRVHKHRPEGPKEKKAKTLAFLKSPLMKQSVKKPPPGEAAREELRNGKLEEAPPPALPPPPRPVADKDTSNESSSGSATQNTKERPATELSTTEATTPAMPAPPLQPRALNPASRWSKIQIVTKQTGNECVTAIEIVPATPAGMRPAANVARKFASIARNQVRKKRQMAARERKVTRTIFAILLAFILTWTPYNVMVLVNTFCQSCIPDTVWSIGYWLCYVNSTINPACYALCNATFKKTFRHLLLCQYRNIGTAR
# [6] = Selectivity index is defined as the ratio of Ki value for m3 receptor / Ki value for M4 receptor
# [7] = molecular target: Muscarinic acetylcholine receptor M1 and M3 (Homo sapiens) (UniProt P20309+P11229); assay: Selectivity index is defined as the ratio of Ki value for m1 receptor / Ki value for m3 receptor; format: protein assay
# [8] = molecular target: T3, Muscarinic acetylcholine receptor M2; assay: Antimuscarinic potency and subset specificity was characterised by inhibition of the [3H]NMS Binding to Muscarinic acetylcholine receptor M2 subtype; how it was run: as §1
# [9] = molecular target: T2, Muscarinic acetylcholine receptor M1; assay: Antimuscarinic potency and subset specificity was characterised by inhibition of the [3H]NMS Binding to Muscarinic acetylcholine receptor M1 subtype; how it was run: as §1
# [10] = molecular target: T1, Muscarinic acetylcholine receptor M3; assay: Antimuscarinic potency and subset specificity was characterised by its inhibition of the [3H]NMS Muscarinic acetylcholine receptor M3 subtype; how it was run: as §1
# Chain of Muscarinic acetylcholine receptor M1 and M3 (Homo sapiens) (P20309 whole entry, looked up, one chain of several): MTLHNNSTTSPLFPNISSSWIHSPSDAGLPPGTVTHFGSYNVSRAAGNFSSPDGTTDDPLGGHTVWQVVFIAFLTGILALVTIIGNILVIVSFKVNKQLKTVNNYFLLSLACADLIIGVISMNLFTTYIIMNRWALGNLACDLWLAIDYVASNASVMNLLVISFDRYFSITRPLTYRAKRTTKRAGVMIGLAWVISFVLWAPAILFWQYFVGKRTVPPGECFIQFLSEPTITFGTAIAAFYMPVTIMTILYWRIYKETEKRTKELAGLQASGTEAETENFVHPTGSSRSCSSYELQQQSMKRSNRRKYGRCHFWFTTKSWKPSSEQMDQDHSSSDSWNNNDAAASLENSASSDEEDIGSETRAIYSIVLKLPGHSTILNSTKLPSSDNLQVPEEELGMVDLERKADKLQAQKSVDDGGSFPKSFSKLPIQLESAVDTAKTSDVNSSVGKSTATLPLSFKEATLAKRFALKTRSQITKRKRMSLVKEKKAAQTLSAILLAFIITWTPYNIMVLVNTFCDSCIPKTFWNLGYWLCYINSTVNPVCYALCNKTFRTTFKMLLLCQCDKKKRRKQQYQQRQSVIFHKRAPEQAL
# T1 sequence (P20309 whole entry): as the sequence (P20309 whole entry, looked up, one chain of several) above
Structure (SMILES),Ki [1] [nM],Ki [2] [nM],Ki [3] [nM],Selectivity [4],Ki [5] [nM],Selectivity ratio [6],Selectivity ratio [7],Ki [8] [nM],Ki [9] [nM],Ki [10] [nM]
CN(C)CCCOC(=O)C(C)(c1ccccc1)C1CCCCC1 (centres undefined),1.7,1.9,26.9,30.8,1.5,0.9,0.9,–,–,–
CCN(CC)CCOC(=O)C(C)(c1ccccc1)c1ccccc1 [APROFENE],–,–,–,–,7.4,–,–,9.3,2.1,–
CCN(CC)CCCCCOC(=O)C(C)(c1ccccc1)C1CCCCC1 (centres undefined),178,298,246,11.5,173,1,0.6,–,–,–
CCN(CC)CCOC(=O)C(C)(c1ccccc1)C1CCCCC1 (centres undefined),–,4,23.4,16.7,18.5,1.9,2.5,–,–,9.9
CCN(CC)CCCOC(=O)C(C)(c1ccccc1)C1CCCCC1 (centres undefined),4,2.9,19.7,19.1,4.6,1.2,1.4,–,–,–
CCN(CC)CCCCOC(=O)C(C)(c1ccccc1)C1CCCCC1 (centres undefined),160,111,248,–,209,–,–,–,–,–
CN(C)CCCCOC(=O)C(C)(c1ccccc1)C1CCCCC1 (centres undefined),31.2,40.7,258,–,65.6,–,–,–,–,–
